Experimental data from different studies.
Target: Testis-specific serine/threonine-protein kinase 1 (TSSK1B, Homo sapiens, UniProt Q9BXA7)
One construct used (Q9BXA7 1-367): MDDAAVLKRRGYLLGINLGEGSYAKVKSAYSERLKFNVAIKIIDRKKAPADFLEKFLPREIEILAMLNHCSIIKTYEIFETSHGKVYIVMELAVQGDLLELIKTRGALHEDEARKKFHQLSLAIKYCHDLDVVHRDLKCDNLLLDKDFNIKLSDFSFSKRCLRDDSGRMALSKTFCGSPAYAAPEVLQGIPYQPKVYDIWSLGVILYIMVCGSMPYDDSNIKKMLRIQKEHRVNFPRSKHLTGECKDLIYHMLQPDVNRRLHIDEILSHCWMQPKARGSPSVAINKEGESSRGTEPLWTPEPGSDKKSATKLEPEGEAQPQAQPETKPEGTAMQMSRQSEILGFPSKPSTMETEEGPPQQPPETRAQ

SMILES | test | conditions | endpoint | result
Cc1ccc(NC(=O)c2ccc(C)c(C(F)(F)F)c2)cc1C#Cc1nn(C2CCC(O)CC2)c2ncnc(N)c12 (stereo not drawn) | cell-free assay | 10 µM | remaining signal | 100%
Cc1ccc(Nc2nccc(N(C)c3ccc4c(C)n(C)nc4c3)n2)cc1S(N)(=O)=O | enzyme activity, inhibitor | 0.3 µM | inhibition | -1%
CC(=O)C1=C(C)N(c2cccc(C(F)(F)F)c2)C(=O)N[C@@H]1c1ccc(C#N)nc1 | cell-free assay, competition with immobilised ligand | 1 µM | remaining binding | 100%
COc1cc(Nc2cnc(C#N)c(O[C@H](C)CN(C)C)n2)ncc1-c1cnn(C)c1 | enzyme activity, inhibitor, radiometric | 1 µM | remaining activity | 72%
N#Cc1ccc(Nc2ccc3[nH]c(=O)[nH]c3c2)c(Cl)c1 | cell-free assay, competition with immobilised ligand | 1 µM | remaining binding | 56%
CNc1cccc2cc(C(=O)Nc3ccc(C(=O)O)cc3)c(=O)[nH]c12 | enzyme activity, inhibitor | 10 µM | inhibition | 2.1%
COc1cc(Cl)c(C(=O)N[C@@H](CN[C@H]2CC[C@@H](N)CC2)Cc2ccc(C#N)cc2)cc1-c1ccc(CN[C@H](C)c2ccc(C)cc2)o1 | enzyme activity, inhibitor | 1 µM | remaining activity | 101%
CS(=O)(=O)N1CCCC(NC(=O)[C@H](CCC2CCCCC2)NC(=O)c2ccc(CNC(=O)c3cnc4ccccn34)cc2)C1 (stereo partly drawn) | cell-free assay, competition with immobilised ligand | 0.1 µM | remaining binding | 94%
COc1cc(/C=C/C(=O)CC(=O)/C=C/c2ccc(O)c(OC)c2)ccc1O | enzyme activity, inhibitor | 1 µM | activity vs control | 106%
Cc1ccc(NC(=O)c2ccc(CN3CCN(C)CC3)cc2)cc1Nc1nc(-c2cccnc2)cs1 | cell-free assay | 0.5 µM | remaining signal | 100%
CCN(CC)c1ccc(C2=NNC(=O)CC2C)cc1[N+](=O)[O-] (stereo not drawn) | enzyme activity, inhibitor | 10 µM | remaining activity | 96%
CCCS(=O)(=O)Nc1ccc(F)c(C(=O)c2c[nH]c3ncc(-c4ccc(Cl)cc4)cc23)c1F | enzyme activity, inhibitor | 1 µM | inhibition | < 10%
CNC(=O)c1cc(Oc2ccc(NC(=O)Nc3ccc(Cl)c(C(F)(F)F)c3)cc2)ccn1 | enzyme activity, inhibitor | 10 µM | inhibition | 2%
COc1cc2ncnc(Nc3ccc(Oc4ccccc4)c(C)c3C)c2cc1OC | enzyme activity, inhibitor | 1 µM | inhibition | 4%
CCN(CC)CCNC(=O)c1c(C)[nH]c(/C=C2\C(=O)Nc3ccc(F)cc32)c1C | enzyme activity, inhibitor | 0.3 µM | inhibition | -1%
CN(C)C(=O)Cn1cc(-c2nc(C3(c4ccc(-c5cnc(N)nc5)cc4)CC3)no2)cn1 | cell-free assay, competition with immobilised ligand | 1 µM | remaining binding | 100%
CN(C)C1CCN(CC#Cc2nn(C3CCCC3)c3nc(NCc4ccccc4)ncc23)C1 (stereo not drawn) | enzyme activity, inhibitor, FRET | 10 µM | inhibition | -8%
Cc1cc(NC(=O)c2cccc3cc(-c4cccc5[nH]nc(N)c45)ccc23)ccc1F | enzyme activity, inhibitor | 0.1 µM | activity vs control | 86%
O=C(Nc1cccnn1)N1CC(C/C=C/c2cncc(Oc3ccc(C(F)(F)F)cn3)n2)C1 | cell-free assay, competition with immobilised ligand | 1 µM | remaining binding | 100%
O=C1Nc2ccc(Cl)cc2C1=Cc1cc(Cl)c(O)c(Cl)c1 | cell-free assay | 0.5 µM | remaining signal | 88.2%
FC(F)(F)c1ccc2c(c1)nc(-c1cccnc1)n2C1CC1 | cell-free assay, competition with immobilised ligand | 1 µM | remaining binding | 100%
O=C(Nc1cnn(-c2csc(C(=O)NC3COC3)c2)c1)Nc1ccccc1Cl | enzyme activity, inhibitor | 5 µM | remaining activity | 102%
C[C@H](c1cccc(C#N)c1)n1cc(Cl)cc(C(N)=O)c1=N | cell-free assay, competition with immobilised ligand | 1 µM | remaining binding | 96%
CC(C)(C)c1nc2c(s1)c1nc(N)ncc1c1ccc(NS(=O)(=O)c3c(F)cccc3F)c(F)c12 | enzyme activity, inhibitor, radiometric | 1 µM | remaining activity | 88%
